Screening data deposited in PubChem by The Scripps Research Institute Molecular Screening Center.
In the library only some 0.58% were active in any assay of this set; here they are far more common.
TRPN1 ag: zebrafish TRPN1 channel agonists, primary screen, cell-based, HEK293, calcium fluorescence; transient receptor potential cation channel N1 (TRPN1/NompC), Danio rerio; activation, % at 3 µM; HEK293 zebrafish TRPN1-YFP, Fluo-8 calcium fluorescence; 100% = response to 87 µM carbachol; AID 1424, 2008; 0.18% of 220,000 active;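 active = activation above its plate's cutoff, the mean activation of test wells on that plate plus 3 SD, cut at about 19% in these data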
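System: zebrafish TRPN1-YFP in HEK293 cells / Dosing: 3 µM single point / Timing: dye loading 1 h at 37 °C, then 30 min room temperature / Signal: Fluo-8 calcium fluorescence, excitation 470-495 nm, emission 515-575 nm / Read-out basis: percent activation from peak over basal fluorescence ratio, control-normalized / Control set: high carbachol 87 µM, low DMSO alone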
OXTR ag: human OXTR agonists, primary screen, fluorescence, CHO-OTR cells, Fluo-8 calcium. 0.32% of 320,000 active. Fluo-8 calcium fluorescence; normalized: DMSO 0%, oxytocin 100%. activation, % at 3 µM. AID 2435, 2010. Oxytocin receptor (Homo sapiens), P30559;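 active = activation above the mean of all tested compounds plus 3 SD, cutoff set per screening run, cut at about 20% in these data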;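 also: peak over basal fluorescence ratio from a 100 s FLIPR kinetic read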
TRPML3 ag: human TRPML3 channel agonists, primary screen, cell-based, HEK293 TRPML3-YFP, Fluo-8 calcium fluorescence, 3 µM | 100% = the carbachol control signal | activation, % at 3 µM | 0.29% of 220,000 active | AID 1448, 2008;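 active = activation above its plate's cutoff, the mean activation of the plate's test wells plus 3 SD, cut at about 12% in these data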
Target sequence (Q8TDD5 whole entry, looked up): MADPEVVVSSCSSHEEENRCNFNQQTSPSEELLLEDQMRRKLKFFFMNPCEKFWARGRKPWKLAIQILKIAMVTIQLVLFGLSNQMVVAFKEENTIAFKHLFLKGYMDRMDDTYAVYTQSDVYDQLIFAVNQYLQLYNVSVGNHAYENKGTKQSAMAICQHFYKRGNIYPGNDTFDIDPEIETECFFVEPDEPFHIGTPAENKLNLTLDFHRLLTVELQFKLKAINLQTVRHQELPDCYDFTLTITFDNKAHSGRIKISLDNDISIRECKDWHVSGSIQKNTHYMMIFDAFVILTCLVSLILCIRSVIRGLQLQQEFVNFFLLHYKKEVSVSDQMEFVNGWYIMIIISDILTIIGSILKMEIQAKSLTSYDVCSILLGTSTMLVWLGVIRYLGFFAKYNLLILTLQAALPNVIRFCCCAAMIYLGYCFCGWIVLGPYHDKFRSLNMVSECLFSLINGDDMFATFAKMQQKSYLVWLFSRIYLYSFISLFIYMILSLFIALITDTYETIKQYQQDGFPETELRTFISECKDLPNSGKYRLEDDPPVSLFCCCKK
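Test system: HEK293 cells stably carrying human TRPML3-YFP; Doses: single dose, 3 µM final nominal compound, 0.3% DMSO final; Schedule: dye loading 1 h 37 °C then 30 min ambient, 125 s read; Technique: Fluo-8 calcium fluorescence; Benchmarks: high control carbachol 87 µM, low control DMSO.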
V1R ag counter: agonists of human V1a receptor, primary screen, counter-screen for OXTR agonist project, fluorescence, CHO-V1R cells. Vasopressin V1a receptor (Homo sapiens), P37288. Fluo-8 calcium fluorescence, agonist mode; 0% DMSO, 100% 3 nM vasopressin. activation, % at 3 µM. 0.25% of 320,000 active. AID 2797, 2010;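 active = activation above the mean activation of all tested compounds plus 3 SD, per screening run, cut at about 20% in these data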;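 also: signal is peak over basal fluorescence ratio across a 100 second FLIPR read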
OXTR potentiate: human OXTR potentiators, primary screen, fluorescence, CHO-OTR cells, Fluo-8 calcium. 0.061% of 320,000 active. Oxytocin receptor (Homo sapiens), P30559. Fluo-8 calcium fluorescence, potentiator mode; 0% = oxytocin EC15, 100% = EC100. activation, % at 3 µM;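 active = activation above that plate's cutoff, the mean activation of tested compounds plus 3 SD, cut at about 6.6% in these data, passing the limit was not always enough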
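assay system = CHO-OTR cells, human receptor | schedule = compound 6 min at room temperature before oxytocin, 100 s read | detection = Fluo-8 intracellular calcium fluorescence, ex 470-495, em 515-575 nm | evaluation = normalized max/min fluorescence ratio, % activation | control set = EC15 oxytocin alone as 0%, 75 nM oxytocin (EC100) as 100%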
OXTR pot confirm: human OXTR potentiators, confirmation, fluorescence, CHO-OTR cells, triplicate | shares compounds with OXTR potentiate | Fluo-8 calcium fluorescence, potentiation; scaled from low-dose to maximal oxytocin | activation, % at 3 µM | 180 tested, under 10 active | AID 434985, 2010;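 active = mean percent activation over triplicates above a cutoff set from solvent-only control plates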;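 also: compounds tested in the presence of an EC15 dose of oxytocin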
A number is an active result; i = inactive; nt = not tested or not shown.

SMILES | TRPN1 ag | OXTR ag | TRPML3 ag | V1R ag counter | OXTR potentiate | OXTR pot confirm
Cc1ccccc1CNS(=O)(=O)c1csc(C(N)=O)c1 | nt | i | nt | i | i | nt
COc1ccc(-c2nnc(Nc3ccc(OC)c(C(=O)N4CCCCC4)c3)c3ccccc23)cc1 | i | i | i | i | 13.0 | i
CC1(C(=O)NC(=S)NNC(=O)c2ccncc2)CCCCC1 | i | i | i | i | i | nt
CN(c1ccccc1C(=O)Nc1ccc(S(=O)(=O)N2CCCCC2)cc1)S(C)(=O)=O | i | i | i | i | 11 | i
O=C(COC(=O)Cc1c(F)cccc1Cl)NCc1ccc2c(c1)OCO2 | nt | i | nt | i | i | nt
Cc1ccccc1-c1nnc(SCC(=O)Nc2c(C)n(C)n(-c3ccccc3)c2=O)o1 | i | i | i | i | 11.3 | i
Fc1ccc2c(-c3cccc(C(F)(F)F)c3)c(-c3ccccc3)ncc2c1 | nt | i | nt | i | 9.4 | i
CN(C)CC(O)COC(c1ccccc1)c1ccccc1 (configuration not stated) | i | i | i | i | 10.8 | i
O=C(O)c1cccc(NS(=O)(=O)c2cccc3nsnc23)c1 | i | i | i | i | 10.0 | i
CCc1c(O)cc(=O)n(-c2ccccc2)c1-c1ccccc1 | i | i | i | i | i | nt
Cc1ccc(C)c(N(CC(=O)NC2CCCC2)S(=O)(=O)c2ccccc2)c1 | nt | i | nt | i | i | nt
COC(=O)Cn1c(=NC(=O)CSCC(=O)NC2CCCCC2)sc2cc(OC)ccc21 | i | i | i | i | 17.2 | i
Fc1ccc(C2CCNCC2COc2ccc3c(c2)OCO3)cc1 (configuration not stated) | nt | i | nt | i | i | nt
CCN(CC)S(=O)(=O)c1ccc(NS(=O)(=O)CC23CCC(CC2=O)C3(C)C)cc1 (configuration not stated) | i | i | i | i | i | nt
Cc1cc(C)nc(/N=C(\N)Nc2ccc(S(=O)(=O)O)cc2)n1 | i | nt | i | nt | nt | nt
CCN(CC)S(=O)(=O)c1ccc(C(=O)Nc2nnc(-c3ccco3)o2)cc1 | i | i | i | i | i | nt
CC(C)CC1NC(=O)c2cc(Cl)ccc2-n2c1nc1cc(F)ccc1c2=O (configuration not stated) | nt | i | nt | i | 15 | i
COC(=O)c1cc(C(=O)Nc2cccc(C)n2)cc([N+](=O)[O-])c1 | i | i | i | i | 9.1 | i
O=C(c1cccc(C(F)(F)F)c1)C1CCCN(C(=O)CCn2cnnn2)C1 (configuration not stated) | i | i | i | i | i | nt
COc1ccccc1OCCNC(=O)c1cc(=O)[nH]c2ccccc12 | i | i | i | i | 9.1 | i
COc1cc(Nc2cc(C)nc3ncnn23)cc(OC)c1 | i | i | i | i | 6.4 | i
COc1cc(/C=N/NC(=S)NCCN2CCOCC2)ccc1O | i | i | i | i | 12.3 | i
O=c1c(O)c(-c2ccc(O)c(O)c2)oc2cc(O)cc(O)c12 | nt | i | nt | i | 21 | 7.2
O=C(Nc1ccc(NC(=O)c2ccccc2Cl)nc1)c1ccco1 | nt | i | nt | i | i | nt
CCOC(=O)c1c(C)[nH]c(C(=O)CN2C(=O)NC3(CCCC3)C2=O)c1C | i | i | i | i | 6.3 | i
O=C(N/N=C\c1cn(-c2ccccc2)nc1-c1ccccc1)c1ccc(Br)o1 | i | i | i | i | i | nt
Cc1cc(=O)oc2c3c(cc(OCC(=O)NCC(=O)N[C@H](C(=O)O)C(C)C)c12)OC(C)(C)CC3 | nt | i | nt | i | 12 | i
COc1ccc(-n2nc(C(=O)NCC(=O)NCCC3=CCCCC3)c3ccccc3c2=O)cc1OC | nt | i | nt | i | i | nt
O=C(NCc1ccccn1)c1ccc(Cl)c(S(=O)(=O)Nc2ccccc2C(=O)NCc2ccccn2)c1 | i | i | i | i | 13.7 | i
